The values below come from article PMC6745892 (Journal of Medicinal Chemistry, 2019).

In one experiment the target is T1, mDAGL-α (Mus musculus, UniProt Q6WQJ1).
T1 sequence (Q6WQJ1 1-1044): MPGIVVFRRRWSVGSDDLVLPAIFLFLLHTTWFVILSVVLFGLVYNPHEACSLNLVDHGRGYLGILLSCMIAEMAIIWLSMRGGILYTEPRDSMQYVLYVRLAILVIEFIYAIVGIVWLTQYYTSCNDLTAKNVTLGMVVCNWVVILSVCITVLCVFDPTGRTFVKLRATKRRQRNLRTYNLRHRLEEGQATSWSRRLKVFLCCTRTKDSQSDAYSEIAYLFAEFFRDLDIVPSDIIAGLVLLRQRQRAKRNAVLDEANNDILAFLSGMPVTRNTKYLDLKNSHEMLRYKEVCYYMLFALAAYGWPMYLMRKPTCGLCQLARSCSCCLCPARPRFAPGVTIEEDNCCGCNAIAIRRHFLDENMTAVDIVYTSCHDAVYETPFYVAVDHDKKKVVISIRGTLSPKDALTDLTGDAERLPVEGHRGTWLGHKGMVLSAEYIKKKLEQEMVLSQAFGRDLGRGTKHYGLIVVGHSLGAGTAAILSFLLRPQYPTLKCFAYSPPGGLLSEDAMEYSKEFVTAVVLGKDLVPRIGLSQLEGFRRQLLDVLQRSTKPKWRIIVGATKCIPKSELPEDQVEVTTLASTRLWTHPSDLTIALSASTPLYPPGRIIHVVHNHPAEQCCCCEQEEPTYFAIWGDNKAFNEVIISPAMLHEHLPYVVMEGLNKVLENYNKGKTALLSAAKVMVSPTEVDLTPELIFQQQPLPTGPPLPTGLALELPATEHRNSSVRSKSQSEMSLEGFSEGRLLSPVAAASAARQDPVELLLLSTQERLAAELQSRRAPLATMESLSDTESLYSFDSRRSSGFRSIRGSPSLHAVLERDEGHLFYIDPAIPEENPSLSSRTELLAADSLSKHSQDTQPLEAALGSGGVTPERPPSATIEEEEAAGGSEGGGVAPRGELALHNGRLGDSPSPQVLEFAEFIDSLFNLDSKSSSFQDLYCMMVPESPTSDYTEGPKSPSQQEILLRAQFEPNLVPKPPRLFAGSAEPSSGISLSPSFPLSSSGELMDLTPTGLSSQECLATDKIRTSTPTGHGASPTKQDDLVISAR
The experiment is described as follows: Standard PNP-butyrate surrogate substrate assay. It is filed as biochemical. In outline:
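Membrane fraction of HEK293T cells transiently transfected with mDAGL-α, 0.05 μg/μL final, in 50 mM Hepes pH 7.2. Inhibitor in DMSO preincubated 20 min, then PNP-butyrate added (0.3 mM final; 5% DMSO final). OD 420 nm read after 30 min at 20 °C. Data corrected for 10 μM THL background and normalized to DMSO control. N = 2, n = 2; plates kept if Z′ > 0.6.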

The next experiment addresses T2, DAGL-α (Mus musculus, UniProt Q6WQJ1).
T2 sequence (Q6WQJ1 1-1044): T1 sequence (Q6WQJ1 1-1044)
Type of experiment: biochemical. To be noted: ratio of kinact versus KT109 and DH376.

Take `O=C(N1CCCC[C@@H]1Cc1ccccc1)n1ncc(C(O)(c2ccc(F)cc2)c2ccc(F)cc2)n1` [Compound 1, (R)-(2-Benzylpiperidin-1-yl)(4-(bis(4-fluorophenyl)(hydroxy)methyl)-2H-1,2,3-triazol-2-yl)methanone]: the “potency in the standard surrogate substrate assay (in words)” value at mDAGL-α is “low nanomolar”. For the same molecule, the “inactivation rate (kinact) times higher than for KT109 and DH376” value at DAGL-α is recorded as 2–3 times.
For `O=C(N1CCCC[C@@H]1Cc1ccccc1)n1cc(C(O)(c2ccc(F)cc2)c2ccc(F)cc2)nn1` [Compound 2, (R)-(2-Benzylpiperidin-1-yl)(4-(bis(4-fluorophenyl)(hydroxy)methyl)-1H-1,2,3-triazol-1-yl)methanone], in that order: “low nanomolar” and 2–3 times.
